From ChEMBL document CHEMBL3286155, “Tricyclic pyrazoles. Part 6. Benzofuro[3,2-c]pyrazole: a versatile architecture for CB2 selective ligands” (Eur J Med Chem, 2014)
The source made the active and inactive calls. The rule behind the calls is not given here.

Tests used:
Mus musculus = species on record: Mus musculus; test: Selectivity ratio of Ki for CB1 receptor in CD1 mouse cerebellum-less brain homogenate to Ki for CB2 receptor in CD1 mouse spleen homogenate; assay type: tissue-based
How it was run: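 Ki measured in two assays. CB1 used male CD1 mouse brain (minus cerebellum) membranes and CB2 used spleen membranes, each with 0.5-1.0 nM [3H]-CP-55,940 for 1 h at 30 °C in TME buffer pH 7.4. IC50 converted by Cheng-Prusoff. Each Ki comes from five independent triplicate experiments, and the line is the ratio of the two Ki values.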

[1] = molecular target: Cannabinoid receptor 2 (Homo sapiens) (UniProt P34972); test: Intrinsic activity at CB2 receptor in human HL60 cells assessed as upregulation of phosphorylated ERK1/2 expression at 5 nM after 15 mins by Western blotting analysis in presence of CB2 receptor antagonist AM630; assay type: cell-based; conditions: HL-60
How it was run: (§1)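 HL-60 cells were pre-treated 5 min with CB2 antagonist AM630 (75 nM), then exposed 15 min to agonist in medium with 1% DMSO. Phospho-ERK1/2 in cell lysates was measured by western blot with anti-phospho-ERK1/2 clone AW39R. Controls were AM630 alone and agonist without pre-treatment. Results given as mean percentage of vehicle (100%) ± SEM.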

Cannabinoid receptor 1 = Cannabinoid receptor 1 (Mus musculus, UniProt P47746); test: Displacement of [3H]-CP-55,940 from CB1 receptor in CD1 mouse cerebellum-less brain homogenate after 1 hr by liquid scintillation counting analysis; assay type: tissue-based
How it was run: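 Membranes from brain (minus cerebellum) of male CD1 mice, homogenised in ice-cold TME buffer (50 mM Tris-HCl, 1 mM EDTA, 3.0 mM MgCl2, pH 7.4), incubated with 0.5-1.0 nM [3H]-CP-55,940 for 1 h at 30 °C with fatty acid-free BSA. Non-specific binding defined with CP-55,940. Filtration, then scintillation counting. Triplicates in five independent assays; IC50 from sigmoid fit, converted to Ki by Cheng-Prusoff.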

[2] = molecular target: Cannabinoid receptor 2 (Homo sapiens) (UniProt P34972); test: Intrinsic activity at CB2 receptor in human HL60 cells assessed as upregulation of phosphorylated ERK1/2 expression at 5 nM after 15 mins by Western blotting analysis relative to control; assay type: cell-based; conditions: HL-60
How it was run: (§2)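 HL-60 human promyelocytic leukaemia cells were treated for 15 min with compounds in culture medium with 1% DMSO. Cells were pelleted, washed in PBS and lysed at 4 °C. Phospho-ERK1/2 in total extracts was detected by western blot with anti-phospho-ERK1/2 clone AW39R and chemiluminescence. Results expressed as mean percentage of vehicle (100%) ± SEM.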

Cannabinoid receptor 2 = Cannabinoid receptor 2 (Mus musculus, UniProt P47936); test: Displacement of [3H]-CP-55,940 from CB2 receptor in CD1 mouse spleen homogenate after 1 hr by liquid scintillation counting analysis; assay type: tissue-based
How it was run: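 Male CD1 mice killed by cervical dislocation; spleen homogenised in 20 vol ice-cold TME buffer (50 mM Tris-HCl, 1 mM EDTA, 3.0 mM MgCl2, pH 7.4), spun 1086 × g then 45,000 × g. Membranes incubated with 0.5–1.0 nM [3H]CP-55,940, 1 h, 30 °C, with 5 mg/mL fatty-acid-free BSA; nonspecific binding defined with CP-55,940. Filtration stop. Triplicates, five independent assays. Sigmoid fit for IC50, then Cheng-Prusoff Ki.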

[3] = molecular target: Cannabinoid receptor 2 (Homo sapiens) (UniProt P34972); test: Intrinsic activity at CB2 receptor in human HL60 cells assessed as upregulation of phosphorylated ERK1/2 expression at 10 nM after 15 mins by Western blotting analysis in presence of CB2 receptor antagonist AM630; assay type: cell-based; conditions: HL-60; how it was run: as §1
[4] = molecular target: Cannabinoid receptor 2 (Homo sapiens) (UniProt P34972); test: Intrinsic activity at CB2 receptor in human HL60 cells assessed as upregulation of phosphorylated ERK1/2 expression at 10 nM after 15 mins by Western blotting analysis relative to control; assay type: cell-based; conditions: HL-60; how it was run: as §2
[5] = molecular target: Cannabinoid receptor 2 (Homo sapiens) (UniProt P34972); test: Intrinsic activity at CB2 receptor in human HL60 cells assessed as upregulation of phosphorylated ERK1/2 expression at 50 nM after 15 mins by Western blotting analysis in presence of CB2 receptor antagonist AM630; assay type: cell-based; conditions: HL-60; how it was run: as §1
[6] = molecular target: Cannabinoid receptor 2 (Homo sapiens) (UniProt P34972); test: Intrinsic activity at CB2 receptor in human HL60 cells assessed as upregulation of phosphorylated ERK1/2 expression at 50 nM after 15 mins by Western blotting analysis relative to control; assay type: cell-based; conditions: HL-60; how it was run: as §2
[7] = molecular target: Cannabinoid receptor 2 (Homo sapiens) (UniProt P34972); test: Intrinsic activity at CB2 receptor in human HL60 cells assessed as upregulation of phosphorylated ERK1/2 expression at 75 nM after 15 mins by Western blotting analysis in presence of CB2 receptor antagonist AM630; assay type: cell-based; conditions: HL-60; how it was run: as §1
[8] = molecular target: Cannabinoid receptor 2 (Homo sapiens) (UniProt P34972); test: Intrinsic activity at CB2 receptor in human HL60 cells assessed as upregulation of phosphorylated ERK1/2 expression at 75 nM after 15 mins by Western blotting analysis relative to control; assay type: cell-based; conditions: HL-60; how it was run: as §2
Homo sapiens = species on record: Homo sapiens; test: Selectivity ratio of Ki for CB1 receptor (unknown origin) to Ki for CB2 receptor (unknown origin)

Chain of Cannabinoid receptor 2 (Homo sapiens) (P34972 whole entry): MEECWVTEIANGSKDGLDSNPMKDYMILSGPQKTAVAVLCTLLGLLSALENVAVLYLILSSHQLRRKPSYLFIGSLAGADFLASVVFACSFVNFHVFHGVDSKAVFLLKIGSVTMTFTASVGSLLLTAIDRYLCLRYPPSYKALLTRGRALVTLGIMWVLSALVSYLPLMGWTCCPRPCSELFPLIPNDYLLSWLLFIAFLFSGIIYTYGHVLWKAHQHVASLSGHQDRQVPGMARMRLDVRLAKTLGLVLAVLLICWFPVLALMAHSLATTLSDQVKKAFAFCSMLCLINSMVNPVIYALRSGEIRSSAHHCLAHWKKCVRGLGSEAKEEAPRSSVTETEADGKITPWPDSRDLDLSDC
Chain of Cannabinoid receptor 1 (P47746 whole entry): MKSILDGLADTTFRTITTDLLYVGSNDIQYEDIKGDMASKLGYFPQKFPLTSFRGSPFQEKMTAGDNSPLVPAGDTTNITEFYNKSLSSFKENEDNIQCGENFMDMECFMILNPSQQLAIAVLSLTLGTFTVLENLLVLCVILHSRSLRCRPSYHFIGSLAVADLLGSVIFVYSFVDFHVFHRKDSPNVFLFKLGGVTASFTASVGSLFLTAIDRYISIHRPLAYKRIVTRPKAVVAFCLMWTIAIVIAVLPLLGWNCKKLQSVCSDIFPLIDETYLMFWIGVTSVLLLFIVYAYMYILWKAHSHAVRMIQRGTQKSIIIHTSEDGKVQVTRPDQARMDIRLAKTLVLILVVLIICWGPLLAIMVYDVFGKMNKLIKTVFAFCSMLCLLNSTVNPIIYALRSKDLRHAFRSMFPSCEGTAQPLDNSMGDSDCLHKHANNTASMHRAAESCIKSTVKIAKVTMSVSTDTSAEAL
Chain of Cannabinoid receptor 2 (P47936 whole entry): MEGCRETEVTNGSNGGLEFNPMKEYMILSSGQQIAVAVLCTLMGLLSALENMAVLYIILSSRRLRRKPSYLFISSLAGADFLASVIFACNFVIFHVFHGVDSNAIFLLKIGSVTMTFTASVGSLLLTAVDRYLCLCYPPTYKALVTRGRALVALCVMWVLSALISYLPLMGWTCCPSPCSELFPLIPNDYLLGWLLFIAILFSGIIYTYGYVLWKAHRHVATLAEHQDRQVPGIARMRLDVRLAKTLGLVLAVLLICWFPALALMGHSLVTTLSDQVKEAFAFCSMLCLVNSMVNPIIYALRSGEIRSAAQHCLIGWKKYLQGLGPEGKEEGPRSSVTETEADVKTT

Compound	Ratio Ki (Mus musculus)	Ki (Cannabinoid receptor 1)	Ki (Cannabinoid receptor 2)	Intrinsic activity [8]	further results
Cc1ccc2c(c1)oc1c(C(=O)N[C@@H]3CC4CC([C@H]3C)C4(C)C)nn(-c3ccc(Cl)cc3Cl)c12 (stereo not given in full)	648	2400 nM	3.7 nM	–	Intrinsic activity [1]: inactive; Intrinsic activity [2]: 205%
Cc1ccc2c(c1)oc1c(C(=O)N[C@H]3CC4CC[C@]3(C)C4(C)C)nn(-c3ccc(Cl)cc3Cl)c12	134	469 nM	3.5 nM	–	Intrinsic activity [3]: inactive; Intrinsic activity [4]: 189%
Cc1ccc2c(c1)oc1c(C(=O)NC3C4CC5CC(C4)CC3C5)nn(-c3ccc(Cl)cc3Cl)c12 (stereo not given)	30.7	–	–	–	Intrinsic activity [5]: inactive; Intrinsic activity [6]: 187%
Cc1ccc2c(c1)oc1c(C(=O)NN3CCCC3)nn(-c3ccc(Cl)cc3Cl)c12	92.3	–	–	185%	Intrinsic activity [7]: inactive
Cc1ccc2c(c1)oc1c(C(=O)N[C@H]3C4(C)CCC(C4)C3(C)C)nn(-c3ccc(Cl)cc3Cl)c12 (stereo not given in full)	103	257 nM	2.5 nM	–	Intrinsic activity [3]: inactive; Intrinsic activity [4]: 200%
Cc1ccc2c(c1)Cc1c(C(=O)NN3CCCCC3)nn(-c3ccc(Cl)cc3Cl)c1-2	–	–	–	–	Ratio Ki (Homo sapiens): 9810
Cc1ccc2c(c1)oc1c(C(=O)NC3CCCCC3)nn(-c3ccc(Cl)cc3Cl)c12	79.9	–	–	–	Intrinsic activity [5]: inactive; Intrinsic activity [6]: 196%
Cc1c(C(=O)c2cccc3ccccc23)c2cccc3c2n1[C@H](CN1CCOCC1)CO3	–	–	–	190%	–
Cc1ccc2c(c1)oc1c(C(=O)NN3CCCCC3)nn(-c3ccc(Cl)cc3Cl)c12	139	–	–	–	Intrinsic activity [5]: inactive; Intrinsic activity [6]: 205%
Cc1ccc2c(c1)oc1c(C(=O)NN3CCOCC3)nn(-c3ccc(Cl)cc3Cl)c12	108	–	–	178%	Intrinsic activity [7]: inactive
Cc1ccc2c(c1)oc1c(C(=O)NC34CC5CC(CC(C5)C3)C4)nn(-c3ccc(Cl)cc3Cl)c12	13	–	–	175%	Intrinsic activity [7]: inactive
Cc1ccc2c(c1)oc1c(C(=O)N[C@@H]3C[C@H](C)CC[C@H]3C(C)C)nn(-c3ccc(Cl)cc3Cl)c12	16.6	38.2 nM	2.3 nM	–	Intrinsic activity [1]: inactive; Intrinsic activity [2]: 193%
